Laboratory results taken from ChEMBL document CHEMBL1132831, “Synthesis and characterization of a potent and selective protein tyrosine phosphatase inhibitor, 2” (Bioorg Med Chem Lett, 2000).

Target: T1, Receptor-type tyrosine-protein phosphatase C (Homo sapiens, UniProt P08575)
T1 sequence (P08575 whole entry): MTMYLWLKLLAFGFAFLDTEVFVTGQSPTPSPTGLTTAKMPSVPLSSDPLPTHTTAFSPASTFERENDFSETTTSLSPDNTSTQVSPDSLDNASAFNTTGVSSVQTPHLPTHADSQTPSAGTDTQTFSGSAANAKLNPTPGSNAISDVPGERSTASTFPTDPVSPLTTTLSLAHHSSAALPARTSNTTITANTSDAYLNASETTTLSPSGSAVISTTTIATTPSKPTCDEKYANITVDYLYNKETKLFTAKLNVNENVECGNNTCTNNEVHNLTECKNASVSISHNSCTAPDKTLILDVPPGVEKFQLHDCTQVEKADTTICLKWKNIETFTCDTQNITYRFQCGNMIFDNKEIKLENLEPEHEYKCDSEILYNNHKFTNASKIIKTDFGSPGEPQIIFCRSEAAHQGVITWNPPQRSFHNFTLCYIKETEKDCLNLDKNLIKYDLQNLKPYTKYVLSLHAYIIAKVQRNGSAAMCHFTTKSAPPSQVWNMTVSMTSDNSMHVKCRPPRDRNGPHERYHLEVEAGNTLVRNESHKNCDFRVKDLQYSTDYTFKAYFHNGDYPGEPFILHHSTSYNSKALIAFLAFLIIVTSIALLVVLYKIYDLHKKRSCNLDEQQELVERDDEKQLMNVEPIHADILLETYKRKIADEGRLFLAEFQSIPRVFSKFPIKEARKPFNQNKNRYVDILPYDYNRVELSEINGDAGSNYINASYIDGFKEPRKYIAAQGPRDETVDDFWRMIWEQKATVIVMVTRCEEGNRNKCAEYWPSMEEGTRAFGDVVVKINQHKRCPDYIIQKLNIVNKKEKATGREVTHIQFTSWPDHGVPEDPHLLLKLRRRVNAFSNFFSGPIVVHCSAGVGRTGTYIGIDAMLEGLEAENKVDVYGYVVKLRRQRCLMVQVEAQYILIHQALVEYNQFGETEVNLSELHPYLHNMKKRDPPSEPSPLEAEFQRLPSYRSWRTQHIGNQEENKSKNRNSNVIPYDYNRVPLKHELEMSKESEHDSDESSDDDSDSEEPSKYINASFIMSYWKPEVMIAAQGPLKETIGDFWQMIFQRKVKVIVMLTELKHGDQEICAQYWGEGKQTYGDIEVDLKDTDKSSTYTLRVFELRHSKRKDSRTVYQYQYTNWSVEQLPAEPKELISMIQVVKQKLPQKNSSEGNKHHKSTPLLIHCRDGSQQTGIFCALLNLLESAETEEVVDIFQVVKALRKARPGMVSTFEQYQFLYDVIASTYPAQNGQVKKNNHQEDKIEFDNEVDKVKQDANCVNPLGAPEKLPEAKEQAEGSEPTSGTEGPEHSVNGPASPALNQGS
Test: The compound was evaluated for its inhibitory activity towards Protein tyrosine phosphatase of CD45
Method in brief: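 Commercial enzyme with 1 mM p-nitrophenyl phosphate in 25 mM MOPS pH 6.5, 5 mM EDTA, 1 mM dithiothreitol. Compound was tested at various concentrations from 30 nM, with a 30 min incubation at 37 °C. The reaction was stopped with 1 N NaOH and read at 405 nm. IC50 was obtained by nonlinear regression curve fitting.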

Molecule	IC50 [µM]
CC(C)Oc1ccc2[nH]c([S+]([O-])Cc3ccccn3)nc2c1 (configuration not stated)	120
CSc1ccnc(C[S+]([O-])c2nc3cc(OC(C)C)ccc3[nH]2)c1 (configuration not stated)	0.28
Cc1ccnc(C[S+]([O-])c2nc3ccc(OC(C)C)cc3[nH]2)c1 (configuration not stated)	380
CSc1ccnc(C[S+]([O-])c2nc3ccc(OC4CCCCC4)cc3[nH]2)c1 (configuration not stated)	80.5
CSc1ccnc(CSc2nc3ccc(OC(C)C)cc3[nH]2)c1	> 1000

Tested on: not listed separately
Test: The compound was evaluated for its inhibitory effect of dual specificity phosphatases of VHR
Method in brief: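 Bacterially expressed GST-VHR fusion protein with 1 mM p-nitrophenyl phosphate in 25 mM MOPS pH 6.5, 5 mM EDTA, 1 mM dithiothreitol. Compound was present at various concentrations from 30 nM during 30 min at 37 °C. NaOH was then added and absorbance read at 405 nm. IC50 was derived by nonlinear regression.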

Molecule	IC50 [µM]
CSc1ccnc(C[S+]([O-])c2nc3cc(OC(C)C)ccc3[nH]2)c1 (configuration not stated)	50.2
VANADATE	106
